Source: PubChem (Johns Hopkins Ion Channel Center)
Sampled rows, rich in hits. Any-hit rate of the full collection: about 3.7%.
hERG rescue: shields human hERG channel from block by proarrhythmic agents | activation (rescue from dofetilide block), less the hit threshold, % at 10 µM | 0.51% of 310,000 active | AID 1511 | CHO-hERG, FluxOR thallium flux, dofetilide IC70 present | Q12809;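 active = activation above the mean of controls blocked by dofetilide plus 5 SD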;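 note: thallium influx through hERG after potassium depolarization seen as dye fluorescence rise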
KCNQ1 inh: blocks the human KCNQ1 potassium channel | B-score at 10 µM | CHO-K1 KCNQ1, FluxOR thallium flux fluorescence; active compounds read high | 1.3% of 310,000 active;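 active = compounds whose thallium flux B-score, printed positive for inhibition, exceeds three library SD while starting fluorescence stays within three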;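 note: channel opened by potassium depolarization with thallium stimulus after 20 min compound exposure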
Target sequence (P51787 whole entry, looked up): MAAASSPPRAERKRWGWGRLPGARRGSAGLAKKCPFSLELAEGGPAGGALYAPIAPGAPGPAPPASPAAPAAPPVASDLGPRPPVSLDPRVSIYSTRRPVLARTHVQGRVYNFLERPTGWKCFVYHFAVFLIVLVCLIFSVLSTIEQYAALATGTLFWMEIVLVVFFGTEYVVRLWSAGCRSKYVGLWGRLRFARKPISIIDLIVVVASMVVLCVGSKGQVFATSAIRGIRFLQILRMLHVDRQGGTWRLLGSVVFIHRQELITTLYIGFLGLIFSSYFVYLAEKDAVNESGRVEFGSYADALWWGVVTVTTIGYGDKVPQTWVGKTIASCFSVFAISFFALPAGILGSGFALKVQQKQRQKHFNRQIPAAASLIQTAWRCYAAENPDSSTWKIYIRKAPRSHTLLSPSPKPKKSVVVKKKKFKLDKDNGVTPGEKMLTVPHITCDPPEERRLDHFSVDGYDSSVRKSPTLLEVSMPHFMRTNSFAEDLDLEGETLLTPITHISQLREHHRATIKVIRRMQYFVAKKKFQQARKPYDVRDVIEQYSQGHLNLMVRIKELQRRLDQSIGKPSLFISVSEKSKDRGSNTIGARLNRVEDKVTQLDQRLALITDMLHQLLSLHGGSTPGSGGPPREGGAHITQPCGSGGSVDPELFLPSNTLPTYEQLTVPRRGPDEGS
KCNQ1 act: potentiators or activators of human KCNQ1 potassium channel; CHO-K1 KCNQ1, thallium flux FluxOR fluorescence; active compounds read high; B-score at 10 µM; 0.35% of 310,000 active; AID 2648;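 active = fluorescence ratio B-score, a plate-corrected score, at least three library SD, with initial intensity B-score within 5 SD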
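Assay system: stable KCNQ1 CHO-K1 line; medium: assay buffer, equal DMSO in all wells; timing: 90 min dye loading and 20 min compound exposure, both at room temperature; technique: kinetic FluxOR thallium fluorescence, 10-s 1-Hz baseline, 110-s post-stimulus read; read-out basis: B score of baseline-normalized fluorescence ratio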
Kir21 block: blocks the mouse Kir2.1 inward-rectifier potassium channel; P35561; HEK293-Kir2.1, FluxOR thallium flux fluorescence; active compounds read low; B-score at 10 µM; 0.85% of 310,000 active; AID 1672;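 active = fluorescence ratio B-score at or below minus 3 SD of library scores, with starting-brightness B-score within 2 SD, cut at about -4.2 in these data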;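 note: channel flux triggered by added potassium and thallium sulfate stimulus; B-score of peak minus minimum fluorescence over baseline after thallium stimulus; more negative B-score means stronger Kir2.1 block with less thallium influx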
KCNK9 inh: blocks the human KCNK9 two-pore domain potassium channel; Q9NPC2; HEK293 KCNK9, FluxOR thallium flux fluorescence; active compounds read low; B-score at 10 µM; 1.2% of 310,000 active;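 active = ratio B-score over 3 SD below the library mean, with starting fluorescence within 5 SD of its mean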;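 note: negative B-score means less thallium flux so channel inhibition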
KCNK3 inh: human KCNK3 channel inhibition, primary screen. O14649. CHO-KCNK3 thallium flux, FluxOR fluorescence; active compounds read low. B-score at 10 µM. 0.84% of 340,000 active;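 active = B-score under library mean minus 4 SD, starting fluorescence ratio at most library mean plus 5 SD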;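 note: more negative B-score means stronger inhibition of thallium flux through KCNK3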
KCNK9 block conf: confirmation of human KCNK9 potassium channel inhibitors | 43% of 4,900 active | inhibition, % at 10 µM | HEK293 KCNK9 cells, FluxOR thallium flux fluorescence | shares compounds with KCNK9 inh | AID 492992;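 active = thallium signal inhibited by more than 5 SD of the compound-free buffer control wells, on both duplicate plates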;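 note: 0% = assay buffer control wells without compound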
Kir2-1 spec: mouse Kir2.1 off-target activity of KCNK9 modulators. shares compounds with KCNK9 inh. Kir2.1 cells, FluxOR thallium flux fluorescence. inhibition, % at 10 µM. 4% of 4,900 active;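 active = thallium signal drop more than 5 SD beyond the mean of the no-compound control wells, seen in both duplicate plates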;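 note: signal is fluorescence rise after thallium addition divided by baseline fluorescence; plate controls were assay buffer only for no effect and full block by chlorpromazine control for full effect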
KCNK9 uninduced: second counter-screen for KCNK9 modulators: effect in non-induced cells; shares compounds with KCNK9 inh; non-induced KCNK9-HEK293, FluxOR thallium flux; inhibition, % at 10 µM; 40% of 4,900 active;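 active = thallium signal drop beyond 5 SD of the untreated control mean, on both duplicate plates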;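 note: plate controls were buffer only IC0 wells for no effect and SID17386958 at its maximal inhibitory level for full effect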
Starred values were filed as active, the others as inactive; i = inactive; nt = no result given; ! = a repeat was not active.

SMILES	hERG rescue	KCNQ1 inh	KCNQ1 act	Kir21 block	KCNK9 inh	KCNK3 inh	KCNK9 block conf	Kir2-1 spec	KCNK9 uninduced
COc1cc2c(cc1OC)-c1nc3ccccc3c(=O)n1C(C)(C)C2	-13	i	i	-1.3	i	i	nt	nt	nt
C=C1[C@@H](CCO)N(S(=O)(=O)C(C)(C)C)C[C@@H]1C	nt	nt	nt	nt	nt	i	nt	nt	nt
CCCCCCC(=O)Nc1ccc(C(=O)N/N=C/c2cccnc2)cc1	-4	i	i	2.2	i	i	nt	nt	nt
CCCCCCC(=O)N1CCCC(c2nc(-c3cccc(OC)c3)no2)C1 (stereo not drawn)	-15	i	i	-1.6	i	i	i	i	i
O=C(C1CCCN(S(=O)(=O)c2cccc3cccnc23)C1)N1CCc2ccccc21 (stereo not drawn)	-12	i	i	1.5	i	i	i	i	i
CCC1SC2=NC(C)=C(C(=O)OCCOC)C(/C=C/c3ccccc3OC)N2C1=O (stereo not drawn)	-14	i	i	-0.3	i	i	i	i	34%*
Cc1cc2c(NC(=O)Nc3ccccc3)cccc2nn1	-3	i	i	0.76	i	i	nt	nt	nt
O=C(CN1CCN(c2cnn(-c3ccccc3)c(=O)c2Cl)CC1)NC1CCS(=O)(=O)C1 (stereo not drawn)	nt	nt	nt	nt	nt	i	nt	nt	nt
CCOc1cc(C(=O)N=c2sccn2C)cc(Br)c1OC	-14	i	i	0.76	i	i	nt	nt	nt
COc1cccc(/C=N/NC(=O)c2csc(-n3nc(C)cc3C(F)(F)F)n2)c1	-3	i	i	0.03	-15*	i	i	i	i
CCC1=NN2C(=N)/C(=C\c3cccn3-c3ccc(Cl)cc3)C(=O)N=C2S1	-7	i	i	0.76	i	i	i	i	i
CC12CCC(C(=O)NCCc3ccccc3)(OC1=O)C2(C)C (stereo not drawn)	-2	i	i	1.9	i	i	i	i	i
Cc1ccc(S(=O)(=O)N(C)C)cc1NC(=O)C(C)OC(=O)c1cc[n+]([O-])cc1 (stereo not drawn)	nt	nt	nt	nt	nt	i	nt	nt	nt
COc1ccc(N2CCN(Cc3cc4c(cc3O)CCC4)CC2)cc1	-16	i	i	2.6	i	i	nt	nt	nt
CN(c1ccccc1)c1nc2ccsc2c(=O)s1	-1	i	i	-0.56	i	i	i	i	i
O=C(CSc1nc2ccccc2c2c1CCCC2)N1CCOCC1	-13	i	i	-0.99	i	i	i	i	i
O=C1CC(N(CCc2ccccc2)C(=S)Nc2cc(Cl)ccc2Cl)C(=O)N1c1c(Cl)cccc1Cl (stereo not drawn)	-4	i	i	1	-9.6*	i	42%*	i	i
CCN1C[C@@H]2[C@@H]3C(=O)N(C)C(=O)[C@@H]3[C@](C)(C(=O)OC)N2C1=NC	nt	nt	nt	nt	nt	i	nt	nt	nt
Cc1c(Cl)ccc2c(C(O)CBr)cc(-c3ccccc3)nc12 (stereo not drawn)	nt	nt	nt	nt	nt	i	nt	nt	nt
O=C(Nc1csnn1)c1csnn1	-8	i	i	-0.27	i	i	nt	nt	nt
CCOc1ccccc1N1CCN(C(=O)C(Sc2ccccc2)c2ccccc2)CC1 (stereo not drawn)	-9	i	i	0.83	-12*	i	56%*	i	28%*
O=C(N/N=C/c1cc(Br)cc(Br)c1O)c1cccc(S(=O)(=O)N2CCOCC2)c1	-13	i	i	-0.21	-8.5*	i	59%*	i	68%*
NC(N)=N/N=C/c1cc([N+](=O)[O-])ccc1O	-6	i	i	1.4	i	i	nt	nt	nt
O=C(O)c1cc(NC(=O)c2ccccc2[N+](=O)[O-])ccc1O	-2	i	i	0.16	i	i	nt	nt	nt
CCS(=O)(=O)C1=NN2C(=N)/C(=C\c3ccc(OS(=O)(=O)c4ccccc4)cc3)C(=O)N=C2S1	-20	i	i	1.5	i	i	nt	nt	nt
SMILES	hERG rescue	KCNQ1 inh	KCNQ1 act	Kir21 block	KCNK9 inh	KCNK3 inh	KCNK9 block conf	Kir2-1 spec	KCNK9 uninduced
CN(CCOc1ccccc1)CC(=O)Nc1ccc([N+](=O)[O-])cc1Cl	-10	i	i	-0.38	i	i	nt	nt	nt
COC(=O)CNc1nc(Cl)nc(Nc2ccc(Cl)cc2)n1	-1	i	i	0.39	i	i	nt	nt	nt
COc1ccc(C2=NN(C(=O)c3ccccc3)C(c3ccc(OC)c(OC)c3)C2)cc1OC (stereo not drawn)	-7	i	i	-0.46	i	i	nt	nt	nt
COc1ccc(C2CC(=O)Oc3c(C(CCN4CCCCC4)c4ccc(N(C)C)cc4)c(OC)cc(OC)c32)cc1 (stereo not drawn)	-10	i	i	1.2	i	i	nt	nt	nt
COc1ccc2c(c1)CCCC21NC(=O)N(CC(=O)NCc2cccs2)C1=O (stereo not drawn)	nt	nt	nt	nt	nt	i	nt	nt	nt
COCCCNC(=O)c1cn(-c2cccc(OC)c2)c(=O)c2ccccc12	-1	i	i	-1	i	i	nt	nt	nt
O=C(N/N=C/c1cn(-c2ccccc2)nc1-c1cccs1)c1ccccc1F	-18	6*	i	0.77	-13*	-9.1*	56%*	i	30%*
COc1ccc2[nH]c3c(N4CCN(Cc5ccc6c(c5)OCO6)CC4)ncnc3c2c1	-24	i	i	-1.1	i	i	nt	nt	nt
Cc1ccc(S(=O)(=O)N(C)C)cc1-n1c(SCC(=O)Nc2ccc(F)c(F)c2F)nc2ccccc2c1=O	-3	i	i	0.06	-14*	i	64%*	i	40%*
COc1cccc2c1OC[C@@H](CO)[C@H]2N(C)C(=O)Nc1ccccc1	-7	i	i	0	i	i	nt	nt	nt
CC(C)COc1ccc(C(=O)NC(CC(C)C)C(=O)O)cc1 (stereo not drawn)	-3	i	i	2.5	i	i	nt	nt	nt
CC(=O)OC[C@H]1O[C@@H](n2ncc(=O)[nH]c2=O)[C@H](OC(C)=O)[C@@H]1OC(C)=O	-3	i	i	1.2	i	nt	nt	nt	nt
CC1CC(C)CN(C(=O)CSc2nc(Cc3cccs3)nc3ccccc23)C1 (stereo not drawn)	-18	i	i	-1.8	i	i	i	i	24%*
CCNc1nc(NC(C)C)nc(N(C#N)CC(=O)OC)n1	-8	i	i	-1.4	i	i	nt	nt	nt
Cc1ccc(S(=O)(=O)CCC(=O)N(C)C2CCCCC2)cc1	-4	i	i	-2.7	i	i	nt	nt	nt
